Experimental data from BindingDB's records for PubMed 36760746 (n/a, 2023).

Target: Induced myeloid leukemia cell differentiation protein Mcl-1 (Homo sapiens, UniProt Q07820)
Assay: Inhibition of FITC-labelled BAK BH3 peptide to 6His-MBP tagged recombinant human MCL-1 (172 to 327 residues) expressed in Escherichia coli assessed as inhibition constant by fluorescence polarization competition assay
Outline: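 Fluorescence polarization competition: compounds titrated into a mixture of MCL-1 (residues 172–327) and FITC-labelled BAK BH3 peptide. Displacement of the peptide was followed by the change in polarization, and Ki was derived from the competition titration.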

Chain of Induced myeloid leukemia cell differentiation protein Mcl-1 (Q07820 whole entry, the tested form may be a part): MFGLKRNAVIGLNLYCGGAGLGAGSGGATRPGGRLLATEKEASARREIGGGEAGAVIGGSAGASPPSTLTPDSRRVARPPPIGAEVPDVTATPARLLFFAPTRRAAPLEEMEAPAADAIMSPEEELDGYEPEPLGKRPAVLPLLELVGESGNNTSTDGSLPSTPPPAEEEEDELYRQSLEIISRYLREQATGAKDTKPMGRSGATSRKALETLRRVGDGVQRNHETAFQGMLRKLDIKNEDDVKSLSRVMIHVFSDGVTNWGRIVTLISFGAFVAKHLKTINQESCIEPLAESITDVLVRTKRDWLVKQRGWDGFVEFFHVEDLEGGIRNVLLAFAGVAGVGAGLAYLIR

Ki, > 500 µM:
CC(C)CN(c1cccc(C(=O)O)c1)S(=O)(=O)c1ccccc1 [3-(N-isobutylphenyl-sulfonamido) benzoic acid]
CC(C)CN(c1ccc(C(=O)O)cc1)S(=O)(=O)c1ccc2ccccc2c1 [4-(N-isobutylnaphthalene-2-sulfonamido) benzoic acid]
CC(C)CN(c1cccc(C(=O)O)c1)S(=O)(=O)c1ccc(F)cc1 [3-(4-fluoro-N-isobutylphenyl-sulfonamido) benzoic acid]
CC(C)CN(c1ccc(C(=O)O)cc1)S(=O)(=O)c1ccccc1 [4-(N-isobutylphenyl-sulfonamido) benzoic acid]
CC(C)CN(c1cccc(C(=O)O)c1)S(=O)(=O)c1ccc(-c2ccccc2)cc1 [3-(N-isobutyl-[1,1'-biphenyl]-4-ylsulfonamido) benzoic acid]
CC(C)CN(c1ccc(C(=O)O)cc1)S(=O)(=O)c1ccc(F)cc1 [4-(4-fluoro-N-isobutylphenyl-sulfonamido) benzoic acid]
